Test results published in ChEMBL document CHEMBL5030505, “Assessment of NR4A Ligands That Directly Bind and Modulate the Orphan Nuclear Receptor Nurr1” (J Med Chem, 2020).
Calls of active or inactive are those of the source. No cut-off for these calls is given here.

Columns and labels:
Assay type in all cases: cell-based
HEK-293T [1] = test: Cytotoxicity in human HEK293T cells assessed as reduction in cell viability at 0.5 to 5 uM incubated for 18 hrs by Cell Titer-Glo assay; details: dose 0.5-5 µM
How it was run: (§1)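 Cells seeded at 1.5 million per 10-cm dish. Next day they were replated at 10,000 cells/well and rested 4 h. Ligand or vehicle (water, ethanol or DMSO, by ligand) was added in dose-response format in quadruplicate. After 18 h, viability was read by CellTiter-Glo luminescence. Data are mean ± s.e.m., generally representative of 2 independent experiments. One-way ANOVA versus vehicle.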

SK-N-BE(2) [2] = test: Cytotoxicity in human SKNBE2 cells assessed as reduction in cell viability at 0.5 to 5 uM incubated for 18 hrs by Cell Titer-Glo assay; details: dose 0.5-5 µM; how it was run: as §1
PC-12 [3] = test: Cytotoxicity in rat PC-12 cells assessed as reduction in cell viability at 0.5 to 5 uM incubated for 18 hrs by Cell Titer-Glo assay; details: pc-12, 18 h, dose 0.5-5 µM; how it was run: as §1
SK-N-BE(2) [4] = test: Cytotoxicity in human SKNBE2 cells assessed as reduction in cell viability at 0.01 to 1 uM incubated for 18 hrs by Cell Titer-Glo assay; details: dose 0.01-1 µM; how it was run: as §1
[5] = biological target: Nuclear receptor subfamily 4 group A member 2 (Homo sapiens) (UniProt P43354); test: Modulation of full length human Nurr1 expressed in HEK293T cells co-transfected with luciferase reporter plasmid harboring NBRE response element assessed as increase in luciferase activity incubated for 18 hrs by luciferase reporter gene assay; details: filed as modulator, dose 0.01-1 µM
How it was run: (§2)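 Full-length Nurr1 plasmid, alone (2 μg) or 1 μg plus full-length RXRα (1 μg), cotransfected with 3xNBRE- or 3xNurRE-luciferase reporter (6 μg) using Lipofectamine 2000, 18 h. Cells replated at 10,000/well for 4 h. Four ligand concentrations, or vehicle (water, ethanol or DMSO), added in quadruplicate for 18 h. Luciferase read. Fold change vs vehicle, mean ± s.e.m., one-way ANOVA vs vehicle.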

[6] = biological target: Nuclear receptor subfamily 4 group A member 2 (Homo sapiens) (UniProt P43354); test: Modulation of full length human Nurr1 expressed in HEK293T cells co-transfected with RXRalpha and luciferase reporter plasmid harboring NurRE response element assessed as increase in luciferase activity incubated for 18 hrs by luciferase reporter gene assay; details: filed as modulator, dose 0.01-1 µM; how it was run: as §2
[7] = biological target: Nuclear receptor subfamily 4 group A member 2 (Homo sapiens) (UniProt P43354); test: Modulation of full length human Nurr1 expressed in HEK293T cells co-transfected with luciferase reporter plasmid harboring NurRE response element assessed as increase in luciferase activity incubated for 18 hrs by luciferase reporter gene assay; details: filed as modulator, dose 0.01-1 µM; how it was run: as §2
[8] = biological target: Nuclear receptor subfamily 4 group A member 2 (Homo sapiens) (UniProt P43354); test: Modulation of full length human Nurr1 expressed in PC12 cells co-transfected with RXRalpha and luciferase reporter plasmid harboring NBRE response element assessed as increase in luciferase activity incubated for 18 hrs by luciferase reporter gene assay; details: PC-12, filed as modulator, dose 0.01-1 µM
How it was run: (§3)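 PC12 cells were grown at 37°C and 5% CO2 in […] medium with 15% horse serum and 2.5% FBS. They were transfected with full-length Nurr1 (1 μg) plus full-length RXRα (1 μg) and 3xNBRE- or 3xNurRE-luciferase reporter (6 μg) for 18 h, then replated at 10,000 cells/well for 4 h. Ligand or vehicle (water, ethanol or DMSO) was added in quadruplicate for 18 h. Luminescence was read as fold change over vehicle. Results are mean ± s.e.m., n=4, from 2 independent experiments, analysed by one-way ANOVA against vehicle.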

[9] = biological target: Nuclear receptor subfamily 4 group A member 2 (Homo sapiens) (UniProt P43354); test: Modulation of full length human Nurr1 expressed in SKNBE(2) cells co-transfected with luciferase reporter plasmid harboring NurRE response element assessed as increase in luciferase activity incubated for 18 hrs by luciferase reporter gene assay; details: SKNBE2, filed as modulator, dose 0.01-1 µM
HEK293T = test: Modulation of Gal4-fused VP16 expressed in HEK293T cells co-transfected with UAS repoter gene assessed as increase in luciferase activity at 0.01 to 1 uM incubated for 18 hrs by luciferase reporter gene assay; details: Human alphaherpesvirus 2, filed as modulator, dose 0.01-1 µM
How it was run: (§4)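 Cells in 10-cm dishes were transfected with Gal4-VP16 expression plasmid (2 μg) plus 5xUAS-luciferase reporter (2 μg) for 18 h. They were replated at 10,000 cells/well for 4 h, then given ligand or vehicle (water, ethanol or DMSO) in quadruplicate for 18 h. Luciferase was read with Britelite Plus. Fold change is versus vehicle-treated cells, with one-way ANOVA versus vehicle.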

PC-12 [10] = test: Cytotoxicity in rat PC-12 cells assessed as reduction in cell viability at 0.01 to 1 uM incubated for 18 hrs by Cell Titer-Glo assay; details: pc-12, 18 h, dose 0.01-1 µM; how it was run: as §1
[11] = biological target: Nuclear receptor subfamily 4 group A member 2 (Homo sapiens) (UniProt P43354); test: Modulation of full length human Nurr1 expressed in SKNBE(2) cells co-transfected with luciferase reporter plasmid harboring NBRE response element assessed as increase in luciferase activity incubated for 18 hrs by luciferase reporter gene assay; details: SKNBE2, filed as modulator, dose 0.01-1 µM
How it was run: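 Transfection of SK-N-BE(2)-C cells (1:1 EMEM/F12, 10% FBS, 37°C, 5% CO2) used full-length Nurr1 alone (2 μg, no RXRα) with 3xNBRE- or 3xNurRE-luciferase reporter (6 μg) for 18 h. Cells were replated at 10,000/well for 4 h, then exposed to ligand or vehicle in quadruplicate for 18 h. Luminescence was expressed as fold over vehicle, as mean ± s.e.m. (n=4) from 2 independent experiments, one-way ANOVA against vehicle.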

SKNBE2 = test: Modulation of Gal4-fused VP16 expressed in SKNBE(2) cells co-transfected with UAS repoter gene assessed as increase in luciferase activity at 0.01 to 1 uM incubated for 18 hrs by luciferase reporter gene assay; details: Human alphaherpesvirus 2, filed as modulator, dose 0.01-1 µM; how it was run: as §4
[12] = biological target: Nuclear receptor subfamily 4 group A member 2 (Homo sapiens) (UniProt P43354); test: Modulation of full length human Nurr1 expressed in SKNBE(2) cells co-transfected with RXRalpha and luciferase reporter plasmid harboring NBRE response element assessed as increase in luciferase activity incubated for 18 hrs by luciferase reporter gene assay; details: SKNBE2, filed as modulator, dose 0.01-1 µM
How it was run: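 SK-N-BE(2)-C cells were kept in 1:1 EMEM/F12 with 10% FBS at 37°C and 5% CO2. They were cotransfected with full-length Nurr1 (1 μg), full-length RXRα (1 μg) and 3xNBRE- or 3xNurRE-luc reporter (6 μg) for 18 h, replated at 10,000 cells/well for 4 h, and then treated with ligand or vehicle in quadruplicate for 18 h. The readout was luciferase luminescence as fold over vehicle, reported as mean ± s.e.m. (n=4) from 2 independent experiments, one-way ANOVA.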

HEK-293T [13] = test: Cytotoxicity in human HEK293T cells assessed as reduction in cell viability at 0.01 to 1 uM incubated for 18 hrs by Cell Titer-Glo assay; details: dose 0.01-1 µM; how it was run: as §1
[14] = biological target: Nuclear receptor subfamily 4 group A member 2 (Homo sapiens) (UniProt P43354); test: Modulation of full length human Nurr1 expressed in HEK293T cells co-transfected with RXRalpha and luciferase reporter plasmid harboring NBRE response element assessed as increase in luciferase activity incubated for 18 hrs by luciferase reporter gene assay; details: filed as modulator, dose 0.01-1 µM; how it was run: as §2
[15] = biological target: Nuclear receptor subfamily 4 group A member 2 (Homo sapiens) (UniProt P43354); test: Modulation of full length human Nurr1 expressed in PC12 cells co-transfected with luciferase reporter plasmid harboring NurRE response element assessed as increase in luciferase activity incubated for 18 hrs by luciferase reporter gene assay; details: PC-12, filed as modulator, dose 0.01-1 µM
How it was run: (§5)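 Here PC12 cells (FK-12 medium, 15% horse serum, 2.5% FBS, 37°C, 5% CO2) received full-length Nurr1 (2 μg) without RXRα, plus 3xNBRE- or 3xNurRE-luciferase reporter (6 μg), for 18 h. Cells were replated at 10,000/well for 4 h, then treated with ligand or vehicle in quadruplicate for 18 h. Luciferase luminescence was normalized to vehicle-treated cells. Results are mean ± s.e.m. (n=4) from 2 independent experiments, with one-way ANOVA against vehicle.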

PC-12 [16] = test: Modulation of Gal4-fused VP16 expressed in PC12 cells co-transfected with UAS repoter gene assessed as increase in luciferase activity at 0.01 to 1 uM incubated for 18 hrs by luciferase reporter gene assay; details: Human alphaherpesvirus 2, filed as modulator, dose 0.01-1 µM; how it was run: as §4
[17] = biological target: Nuclear receptor subfamily 4 group A member 2 (Homo sapiens) (UniProt P43354); test: Modulation of full length human Nurr1 expressed in PC12 cells co-transfected with luciferase reporter plasmid harboring NBRE response element assessed as increase in luciferase activity incubated for 18 hrs by luciferase reporter gene assay; details: PC-12, filed as modulator, dose 0.01-1 µM; how it was run: as §5
[18] = biological target: Nuclear receptor subfamily 4 group A member 2 (Homo sapiens) (UniProt P43354); test: Modulation of full length human Nurr1 expressed in PC12 cells co-transfected with RXRalpha and luciferase reporter plasmid harboring NurRE response element assessed as increase in luciferase activity incubated for 18 hrs by luciferase reporter gene assay; details: PC-12, filed as modulator, dose 0.01-1 µM; how it was run: as §3

Nuclear receptor subfamily 4 group A member 2 (Homo sapiens), sequence (P43354 whole entry, the tested form may be a part): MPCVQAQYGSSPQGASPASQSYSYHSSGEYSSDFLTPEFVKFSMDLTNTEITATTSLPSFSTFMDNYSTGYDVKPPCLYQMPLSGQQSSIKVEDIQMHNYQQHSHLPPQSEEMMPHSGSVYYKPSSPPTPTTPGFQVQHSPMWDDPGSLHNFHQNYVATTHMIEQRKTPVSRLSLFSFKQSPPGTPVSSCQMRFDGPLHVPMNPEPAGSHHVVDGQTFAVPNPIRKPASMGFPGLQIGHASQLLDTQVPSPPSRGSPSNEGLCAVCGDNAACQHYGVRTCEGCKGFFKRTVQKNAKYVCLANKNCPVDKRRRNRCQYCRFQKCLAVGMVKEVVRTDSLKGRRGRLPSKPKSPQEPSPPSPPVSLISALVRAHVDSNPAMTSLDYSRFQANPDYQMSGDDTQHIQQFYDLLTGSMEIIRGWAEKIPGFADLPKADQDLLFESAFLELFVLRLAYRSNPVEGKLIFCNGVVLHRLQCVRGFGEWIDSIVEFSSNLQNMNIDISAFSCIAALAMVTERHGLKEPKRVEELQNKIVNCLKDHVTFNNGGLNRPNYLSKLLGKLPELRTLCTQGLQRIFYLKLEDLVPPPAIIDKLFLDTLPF

| Activity [5] | Activity [6] | Activity [7] | Activity [8] | Activity [9] | Activity [11] | Activity [12] | Activity [14] | Activity [15] | Activity [17] | Activity [18] | SMILES | Activity (HEK-293T [1]) | Activity (SK-N-BE(2) [2]) | Activity (PC-12 [3]) | Activity (SK-N-BE(2) [4]) | Activity (HEK293T) | Activity (PC-12 [10]) | Activity (SKNBE2) | Activity (HEK-293T [13]) | Activity (PC-12 [16]) |
| --- | --- | --- | --- | --- | --- | --- | --- | --- | --- | --- | --- | --- | --- | --- | --- | --- | --- | --- | --- | --- |
| – | – | – | – | – | – | – | – | – | – | – | O=C(O)c1ccc2nc(-c3ccc(F)cc3)[nH]c2c1 | Non-Toxic | Non-Toxic | Non-Toxic | – | – | – | – | – | – |
| Dose-Dependent Effect | Dose-Dependent Effect | Dose-Dependent Effect | Dose-Dependent Effect | Dose-Dependent Effect | Dose-Dependent Effect | Dose-Dependent Effect | Dose-Dependent Effect | Dose-Dependent Effect | Dose-Dependent Effect | Dose-Dependent Effect | O=C(Nc1ccccc1)c1cn2cc(-c3ccccn3)ccc2n1 | – | – | – | Non-Toxic | Active | Non-Toxic | Active | Non-Toxic | Active |
